Measurements reported in ChEMBL document CHEMBL1123227, “Tricyclic epines. Novel (E)- and (Z)-11H-dibenz[b,e]azepines as potential central nervous system agents. Variation of the basic side chain” (1986).

Legend:
Type in all cases: functional
[1] = organism: Oryctolagus cuniculus; test: Compound was tested for the muscle-relaxing activity in rabbits
How it was run: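 Muscle electrical activity during contraction was recorded and pulses were counted. A 5 s extension was repeated every 1 min. Once pulse counts were constant (control value), the substance was given iv, and post-dose pulses were related to that value. Four to six animals were used per dose. ED50 was the dose halving muscle activity from the initial value.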

[2] = organism: Rattus norvegicus; test: Compound was tested or the anti-tryptamine activity in rats
How it was run: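 Rats were challenged with tryptamine hydrochloride (16 mg/kg iv), with test substances given ip 30 min beforehand. Activity was scored as absence of clonic front paw movements over a 5 min observation after tryptamine. ED50 was the dose preventing the symptom in half the animals, determined by Probit analysis.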

[3] = organism: Rattus norvegicus; test: Compound was tested or the anti-tryptamine activity in rats relative with respect to clozapine.
How it was run: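 Rats dosed ip 30 min before tryptamine hydrochloride 16 mg/kg iv. Effect means front paw clonic movements absent over 5 min observation after tryptamine. ED50 is the dose preventing the symptom in half the animals (Probit analysis); relative activity referenced to clozapine.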

[4] = organism: Mus musculus; test: Anticholinergic activity in mice.
How it was run: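 Groups of 10 female NMRI mice received a lethal dose of physostigmine (0.825 mg/kg sc). Test substances were given orally 30 min before the physostigmine.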

[5] = organism: Mus musculus; test: Sedative activity relative with respect to clozapine.
[6] = organism: Mus musculus; test: Anticholinergic activity relative with respect to clozapine.
[7] = organism: Mus musculus; test: Sedative activity in mice

Row | Structure (SMILES) | ED50 [1] [mg/kg] | ED50 [2] [mg/kg] | Relative activity [3] | ED50 [4] [mg/kg] | Relative activity [5] | Relative activity [6] | ED50 [7] [mg/kg]
1 | CN1CCN(C2=Nc3ccccc3C(=CC#N)c3ccccc32)CC1 | 0.059 | 30 | 0.17 | – | – | – | –
2 | C[N+]1([O-])CCN(C2=Nc3ccccc3C(=CC#N)c3ccccc32)CC1 | – | – | – | 15.9 | 0.33 | 0.89 | –
3 | CCN1CCN(C2=Nc3ccccc3C(=CC#N)c3ccccc32)CC1 | ~0.32 | 6.6 | 0.76 | – | – | – | –
4 | Cc1ccc2c(c1)N=C(N1CCN(C)CC1)c1ccccc1C2=CC#N | 0.028 | 6 | 0.83 | – | 5.9 | 0.45 | 0.8
5 | CCN1CCCC1CNC1=Nc2ccccc2/C(=C/C#N)c2ccccc21 (stereo not drawn) | – | – | – | > 100 | 0.28 | <0.14 | 17.2
6 | N#C/C=C1/c2ccccc2N=C(NCCN)c2ccccc21 | – | – | – | > 100 | <0.04 | <0.14 | > 100
7 | Cc1ccc2c(c1)/C(=C/C#N)c1ccccc1C(N1CCN(C)CC1)=N2 | ~0.1 | ~21 | 0.23 | – | – | – | –
8 | CN1CCN(C2=Nc3ccccc3/C(=C/C#N)c3ccccc32)CC1 | 0.046 | 79 | 0.06 | – | – | 0.81 | –
9 | N#C/C=C1/c2ccccc2N=C(N2CCN(CCO)CC2)c2ccccc21 | – | – | – | ~68.1 | 0.32 | 0.21 | 14.6
10 | CN1CCC(OC2=Nc3ccccc3/C(=C/C#N)c3ccccc32)CC1 | – | – | – | > 21.5 | <0.22 | <0.66 | > 21.5
11 | N#C/C=C1/c2ccccc2N=C(N2CCOC(CO)C2)c2ccccc21 (stereo not drawn) | – | – | – | ~46.4 | <0.1 | 0.3 | > 46.4
12 | N#C/C=C1/c2ccccc2N=C(N2CCNCC2)c2ccccc21 | – | – | – | 21.3 | 0.15 | 0.66 | 30.6
13 | N#C/C=C1/c2ccccc2N=C(NCCN2CCOCC2)c2ccccc21 | – | – | – | > 100 | 0.58 | <0.14 | 8.12
14 | CN(C)CCN(C)C1=Nc2ccccc2/C(=C/C#N)c2ccccc21 | – | – | – | ~31.6 | 0.32 | 0.45 | ~14.7
15 | CN1CCCCC1COC1=Nc2ccccc2/C(=C/C#N)c2ccccc21 (stereo not drawn) | – | – | – | ~68.1 | 0.11 | 0.21 | 43.6
16 | N#C/C=C1/c2ccccc2N=C(N2CCOCC2)c2ccccc21 | – | – | – | > 100 | < 0.04 | <0.14 | > 100
17 | CN1CCN(C2=Nc3ccc(Cl)cc3/C(=C/C#N)c3ccccc32)CC1 | – | – | – | 16.1 | 0.19 | 0.88 | 25.6
18 | N#C/C=C1/c2ccccc2N=C(N2CCC(O)CC2)c2ccccc21 | – | – | – | > 100 | <0.1 | <0.14 | > 46.4
19 | Cc1ccc2c(c1)N=C(N1CC[N+](C)([O-])CC1)c1ccccc1/C2=C/C#N | – | – | – | 31 | 1.78 | 0.45 | 2.66
20 | C[N+]1([O-])CCN(C2=Nc3ccccc3/C(=C/C#N)c3ccccc32)CC1 | – | – | – | ~100 | 0.26 | 0.14 | –
21 | Cc1ccc2c(c1)N=C(N1CCN(CCN3CCOC3=O)CC1)c1ccccc1/C2=C\C#N | – | – | – | > 46.4 | 0.5 | <0.3 | 9.56
22 | CC1CCN(C2=Nc3ccccc3/C(=C/C#N)c3ccccc32)CC1 | – | – | – | > 46.4 | 0.07 | <0.3 | ~68.1
23 | CC1CN(C2=Nc3ccccc3/C(=C/C#N)c3ccccc32)CCN1C (stereo not drawn) | – | – | – | 7.68 | 0.59 | 1.84 | 8.08
24 | CN1CCCN(C2=Nc3ccccc3/C(=C/C#N)c3ccccc32)CC1 | – | – | – | 5.49 | <0.22 | 2.57 | > 21.5
